Measured values as given in ChEMBL document CHEMBL2311257, “Synthesis and antioxidant activity of thymol and carvacrol based Schiff bases” (Bioorg Med Chem Lett, 2013).
Converted amounts (≈) assume the structure as drawn.

What was measured:
Type in all cases: functional
[1] = test system: Radical scavenging activity; test: Antioxidant activity assessed as DPPH radical scavenging activity in ethanol solution at 10 ug/mL
Method in brief: (§1)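 Compound dissolved in ethanol, then ethanolic DPPH added. Incubated 30 min in the dark. DPPH decrease read as absorbance at 517 nm against an ethanol blank, with ascorbic acid as reference. % activity = [(A0 − Ai)/A0] × 100, where A0 is absorbance without compound and Ai with compound. IC50 taken from activity across concentrations.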

[2] = test system: Radical scavenging activity; test: Antioxidant activity assessed as DPPH radical scavenging activity in ethanol solution at 50 ug/mL; method in brief: as §1
[3] = test system: Radical scavenging activity; test: Antioxidant activity assessed as DPPH radical scavenging activity in ethanol solution at 25 ug/mL; method in brief: as §1
[4] = test system: Radical scavenging activity; test: Antioxidant activity assessed as DPPH radical scavenging activity in ethanol solution; method in brief: as §1
[5] = test system: Radical scavenging activity; test: Antioxidant activity assessed as DPPH radical scavenging activity in ethanol solution at 100 ug/mL; method in brief: as §1
[6] = test system: Radical scavenging activity; test: Antioxidant activity assessed as DPPH radical scavenging activity in ethanol solution at 5 ug/mL; method in brief: as §1

IC50 [4] | SMILES | Activity [1] | Activity [2] | Activity [3] | Activity [5] | Activity [6]
47.39 µg/mL (≈ 152 µM) | Cc1cc(O)c(C(C)(C)C)cc1/N=C/c1ccc([N+](=O)[O-])cc1 | 26% | 62.4% | 45.3% | 73% | 16.8%
18.66 µg/mL (≈ 63.2 µM) | Cc1cc(O)c(C(C)C)cc1/N=C/c1ccc(C(C)C)cc1 | 50.8% | 70.5% | 67.5% | 82.6% | 24.5%
18.37 µg/mL (≈ 59.4 µM) | Cc1cc(O)c(C(C)C)cc1/N=C/c1ccc(C(C)(C)C)cc1 | 51.6% | 73.5% | 66.2% | 83.8% | 23.6%
11.66 µg/mL (≈ 66.2 µM) | O=C1O[C@H]([C@@H](O)CO)C(O)=C1O [ASCORBIC ACID] | 45% | 94.4% | 85% | 95.6% | 18.9%
24.04 µg/mL (≈ 81.4 µM) | CCc1ccc(/C=N/c2cc(C(C)(C)C)c(O)cc2C)cc1 | 47.2% | 72.4% | 56.3% | 80.9% | 27.1%
22.03 µg/mL (≈ 74.6 µM) | CCCc1ccc(/C=N/c2cc(C)c(O)cc2C(C)C)cc1 | 44.6% | 76.6% | 63.9% | 84.7% | 23.9%
21.89 µg/mL (≈ 81.9 µM) | Cc1ccc(/C=N/c2cc(C(C)C)c(O)cc2C)cc1 | 45% | 71.4% | 64.7% | 75.1% | 27.3%
24.4 µg/mL (≈ 95.9 µM) | Cc1cc(/N=C/c2ccccn2)c(C(C)C)cc1O | 41.2% | 75.5% | 65.2% | 78.1% | 23.4%
51.92 µg/mL (≈ 174 µM) | Cc1cc(/N=C/c2ccc([N+](=O)[O-])cc2)c(C(C)C)cc1O | 32% | 55.8% | 43% | 68.6% | 17.1%
34.03 µg/mL (≈ 127 µM) | Cc1cc(O)c(C(C)(C)C)cc1/N=C/c1cccnc1 | 37.6% | 70.3% | 54.5% | 78.3% | 20.1%
22.2 µg/mL (≈ 73.6 µM) | Cc1cc(O)c(C(C)(C)C)cc1/N=C/c1ccc(Cl)cc1 | 42.6% | 73.9% | 61.5% | 79.8% | 29.7%
167.57 µg/mL (≈ 1120 µM) | Cc1ccc(C(C)C)c(O)c1 [THYMOL] | 5.49% | 21.3% | 14.7% | 29.5% | 3.07%
20.16 µg/mL (≈ 68.2 µM) | CCCc1ccc(/C=N/c2cc(C(C)C)c(O)cc2C)cc1 | 50.7% | 69.2% | 65.5% | 72.5% | 25.1%
131.24 µg/mL (≈ 874 µM) | Cc1ccc(C(C)C)cc1O [CARVACROL] | 9.91% | 27.4% | 18.4% | 37.4% | 5.17%
24.11 µg/mL (≈ 83.8 µM) | Cc1cc(O)c(C(C)C)cc1/N=C/c1ccc(Cl)cc1 | 44.7% | 74.1% | 63.8% | 79.8% | 22.4%
22.05 µg/mL (≈ 66.4 µM) | Cc1cc(O)c(C(C)C)cc1/N=C/c1ccc(Br)cc1 | 46.9% | 72.5% | 60% | 80.9% | 27.7%
173.95 µg/mL (≈ 1060 µM) | Cc1ccc(C(C)(C)C)c(O)c1 | 4.69% | 19.6% | 11.3% | 28.6% | 3.29%
22.26 µg/mL (≈ 87.9 µM) | Cc1cc(/N=C/c2ccccc2)c(C(C)C)cc1O | 45.4% | 75% | 63.1% | 82.5% | 24.6%
18.55 µg/mL (≈ 73.2 µM) | Cc1cc(O)c(C(C)C)cc1/N=C/c1ccccc1 | 45.2% | 77.9% | 60.6% | 83.8% | 31.6%
22.27 µg/mL (≈ 83 µM) | Cc1cc(O)c(C(C)(C)C)cc1/N=C/c1ccccn1 | 44.7% | 80.7% | 61% | 91.7% | 22.4%
13.64 µg/mL (≈ 43.8 µM) | Cc1cc(O)c(C(C)(C)C)cc1/N=C/c1ccc2c(c1)OCO2 | 49.8% | 87.5% | 68.5% | 89.3% | 25.1%
